From ChEMBL document CHEMBL2321751, “Optimization of chloronitrobenzamides (CNBs) as therapeutic leads for human African trypanosomiasis (HAT)” (J Med Chem, 2013)
Values after ≈ are worked out from the molar mass of the structure shown.

Tests used:
[1] = Kinetic solubility of the compound in PBS buffer at pH 7.4 after 18 hrs by UV spectrophotometric analysis; assay type: physicochemical; conditions: PBS buffer, pH 7.4; read-out: Kinetic_solubility
Procedure, shortened: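 Compound from a 10 mM stock was added to PBS pH 7.4 and left 18 h at room temperature. The suspension was filtered, and the filtrate was mixed 1:1 with 1-propanol. Solubility was derived from UV spectrum AUC (250–500 nm) relative to a 1-propanol/PBS reference. Run in triplicate.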

Raji = assay: Cytotoxicity against human Raji cells after 72 hrs by Cell Titre Glo assay; assay type: cell-based
Procedure, shortened: (§1)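 Human cells grown to 80% confluence were plated in 384-well format and received compound dilutions by pin tool. After 72 h at 37 °C in 5% CO2, viability was measured by CellTiter-Glo luminescence.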

BJ = assay: Cytotoxicity against human BJ cells after 72 hrs by Cell Titre Glo assay; assay type: cell-based; procedure, shortened: as §1
HEK293 = assay: Cytotoxicity against HEK293 cells after 72 hrs by Cell Titre Glo assay; assay type: cell-based; conditions: Homo sapiens, HEK293, 72 h; procedure, shortened: as §1
HepG2 = assay: Cytotoxicity against human HepG2 cells after 72 hrs by Cell Titre Glo assay; assay type: cell-based; conditions: HepG2, 72 h; procedure, shortened: as §1
[2] = tested on: Trypanosoma brucei brucei; assay: Antitrypanosomal activity against Trypanosoma brucei brucei 221 after 48 hrs by Cell Titre Glo assay; assay type: functional, organism-based; conditions: Trypanosoma brucei, 221, 48 h
Procedure, shortened: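 Bloodstream-form parasites grown in HMI-9 with 10% heat-inactivated FBS, 10% Serum Plus and penicillin/streptomycin at 37 °C, 5% CO₂, to 1 × 10⁶ cells/mL. Diluted to 1 × 10⁴ cells/mL, then dosed with a DMSO dilution series by pin transfer. Incubated 48 h at 37 °C, 5% CO₂. Viability read by CellTiter-Glo luminescence. EC₅₀ from a variable-slope sigmoidal fit. Mean of six replicates, errors as 95% CI.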

[3] = Permeability of the compound at pH 7.4 by PAMPA; assay type: ADME; conditions: for Papp: PAMPA, read-out: permeability; for permeability: pampa, BLD = below limit of detection
Procedure, shortened: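 Compound (10 mM DMSO stock) was diluted in system solution buffer pH 7.4 and placed in the donor chamber of a PAMPA sandwich whose membrane was coated with GIT lipid. Acceptor buffer filled the acceptor chamber, and the assembly was stirred for 30 min. Donor and acceptor UV spectra (250–500 nm) were compared with a reference to give the permeability coefficient. Run in triplicate.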

## O=C(Nc1ccc(F)c(-c2nc3ccccc3o2)c1)c1cc([N+](=O)[O-])ccc1Cl
[1]
  solubility kinetic at 18 h: 0.27 µM (≈ 0.111 µg/mL)
Raji
  EC50: > 25 µM
BJ
  EC50: > 25 µM
HEK293
  EC50: > 25 µM
HepG2
  EC50: > 25 µM
[2]
  EC50: 0.17 µM
[3]
  Papp: 366 ×10⁻⁶ cm/s

## COc1ccc(NC(=O)c2cc([N+](=O)[O-])ccc2Cl)cc1-c1nc2ccccc2s1
[1]
  solubility kinetic at 18 h: 0.26 µM (≈ 0.114 µg/mL)
Raji
  EC50: > 25 µM
BJ
  EC50: > 25 µM
HEK293
  EC50: > 25 µM
HepG2
  EC50: > 25 µM
[2]
  EC50: 3.6 µM
[3]
  permeability: BLD

## Cc1cc(NC(=O)c2cc([N+](=O)[O-])ccc2Cl)cc(-c2nc3ccccc3s2)c1O
[1]
  solubility kinetic at 18 h: 0.43 µM (≈ 0.189 µg/mL)
Raji
  EC50: > 25 µM
BJ
  EC50: > 25 µM
HEK293
  EC50: > 25 µM
HepG2
  EC50: > 25 µM
[2]
  EC50: > 10 µM
[3]
  Papp: 48 ×10⁻⁶ cm/s

## O=C(Nc1cc(-c2nc3ccccc3s2)ccc1Cl)c1cc([N+](=O)[O-])ccc1Cl
[1]
  solubility kinetic at 18 h: 0.1 µM (≈ 0.0444 µg/mL)
Raji
  EC50: > 25 µM
BJ
  EC50: > 25 µM
HEK293
  EC50: > 25 µM
HepG2
  EC50: > 25 µM
[2]
  EC50: 0.24 µM
[3]
  permeability: BLD

## O=C(Nc1ccc(Cl)c(-c2nc3ccccc3s2)c1)c1cc([N+](=O)[O-])ccc1Cl
[1]
  solubility kinetic at 18 h: 0.41 µM (≈ 0.182 µg/mL)
Raji
  EC50: > 25 µM
BJ
  EC50: > 25 µM
HEK293
  EC50: > 25 µM
HepG2
  EC50: > 25 µM
[2]
  EC50: 0.32 µM
[3]
  Papp: 3 ×10⁻⁶ cm/s

## Cc1ccc(-c2nc3ccccc3s2)cc1NC(=O)c1cc([N+](=O)[O-])c(N(C)C)cc1Cl
[1]
  solubility kinetic at 18 h: 0.03 µM (≈ 0.014 µg/mL)
Raji
  EC50: > 25 µM
BJ
  EC50: > 25 µM
HEK293
  EC50: > 25 µM
HepG2
  EC50: > 25 µM
[2]
  EC50: 0.47 µM
[3]
  Papp: < 1 ×10⁻⁶ cm/s

## Cc1ccc(-c2nc3ccccc3s2)cc1NC(=O)c1cc([N+](=O)[O-])c(N2CCC(C(=O)O)CC2)cc1Cl
[1]
  solubility kinetic at 18 h: 0.59 µM (≈ 0.325 µg/mL)
Raji
  EC50: > 25 µM
BJ
  EC50: > 25 µM
HEK293
  EC50: > 25 µM
HepG2
  EC50: > 25 µM
[2]
  EC50: 0.5 µM
[3]
  Papp: 17 ×10⁻⁶ cm/s

## CCOC(=O)Cc1cc(Cl)c(C(=O)Nc2cc(-c3nc4ccccc4s3)ccc2C)cc1[N+](=O)[O-]
[1]
  solubility kinetic at 18 h: 0.19 µM (≈ 0.0969 µg/mL)
Raji
  EC50: > 25 µM
BJ
  EC50: > 25 µM
HEK293
  EC50: > 25 µM
HepG2
  EC50: > 25 µM
[2]
  EC50: 0.52 µM
[3]
  Papp: 10 ×10⁻⁶ cm/s

## COc1ccc(-c2nc3ccccc3s2)cc1NC(=O)c1cc([N+](=O)[O-])c(N2CCC(C(=O)O)CC2)cc1Cl
[1]
  solubility kinetic at 18 h: 0.21 µM (≈ 0.119 µg/mL)
Raji
  EC50: > 25 µM
BJ
  EC50: > 25 µM
HEK293
  EC50: > 25 µM
HepG2
  EC50: > 25 µM
[2]
  EC50: 0.64 µM
[3]
  Papp: 5 ×10⁻⁶ cm/s

## COC(=O)C1CCN(c2cc(Cl)c(C(=O)Nc3cc(-c4nc5ccccc5s4)ccc3OC)cc2[N+](=O)[O-])CC1
[1]
  solubility kinetic at 18 h: 0.17 µM (≈ 0.0988 µg/mL)
Raji
  EC50: > 25 µM
BJ
  EC50: > 25 µM
HEK293
  EC50: > 25 µM
HepG2
  EC50: > 25 µM
[2]
  EC50: 0.72 µM
[3]
  Papp: < 1 ×10⁻⁶ cm/s

## O=C(O)COc1cc(Cl)c(C(=O)Nc2cccc(-c3nc4ccccc4s3)c2)cc1[N+](=O)[O-]
[1]
  solubility kinetic at 18 h: 6.7 µM (≈ 3.24 µg/mL)
Raji
  EC50: > 25 µM
BJ
  EC50: > 25 µM
HEK293
  EC50: > 25 µM
HepG2
  EC50: > 25 µM
[2]
  EC50: 0.8 µM
[3]
  Papp: < 1 ×10⁻⁶ cm/s

## O=C(Nc1cccc(-c2nc3ccccc3s2)c1)c1cc([N+](=O)[O-])c(O)cc1Cl
[1]
  solubility kinetic at 18 h: 2.2 µM (≈ 0.937 µg/mL)
Raji
  EC50: > 25 µM
BJ
  EC50: > 25 µM
HEK293
  EC50: > 25 µM
HepG2
  EC50: > 25 µM
[2]
  EC50: > 33 µM
[3]
  Papp: 307 ×10⁻⁶ cm/s

## O=C(Nc1nc(-c2cccc(F)c2)cs1)c1cc([N+](=O)[O-])ccc1Cl
[1]
  solubility kinetic at 18 h: 0.78 µM (≈ 0.295 µg/mL)
Raji
  EC50: 11 µM
BJ
  EC50: 24 µM
HEK293
  EC50: 8.7 µM
HepG2
  EC50: 18 µM
[2]
  EC50: 3.5 µM
[3]
  Papp: 3 ×10⁻⁶ cm/s

## O=C(Nc1nc2ccc(F)cc2s1)c1cc([N+](=O)[O-])ccc1Cl
[1]
  solubility kinetic at 18 h: 0.57 µM (≈ 0.2 µg/mL)
Raji
  EC50: > 27 µM
BJ
  EC50: > 27 µM
HEK293
  EC50: > 27 µM
HepG2
  EC50: > 27 µM
[2]
  EC50: 5.6 µM
[3]
  Papp: 10 ×10⁻⁶ cm/s

## O=C(Nc1nc2ccc(Cl)cc2s1)c1cc([N+](=O)[O-])ccc1Cl
[1]
  solubility kinetic at 18 h: 1.2 µM (≈ 0.442 µg/mL)
Raji
  EC50: > 27 µM
BJ
  EC50: > 27 µM
HEK293
  EC50: > 27 µM
HepG2
  EC50: > 27 µM
[2]
  EC50: 8.1 µM
[3]
  Papp: 138 ×10⁻⁶ cm/s

## O=C(Nc1nc2c(Cl)cccc2s1)c1cc([N+](=O)[O-])ccc1Cl
[1]
  solubility kinetic at 18 h: 0.72 µM (≈ 0.265 µg/mL)
Raji
  EC50: 15 µM
BJ
  EC50: > 27 µM
HEK293
  EC50: > 27 µM
HepG2
  EC50: > 27 µM
[2]
  EC50: 12 µM
[3]
  Papp: 242 ×10⁻⁶ cm/s

## O=C(Nc1ccccc1-c1nc2ccccc2s1)c1cc([N+](=O)[O-])ccc1Cl
Raji
  EC50: > 27 µM
BJ
  EC50: > 27 µM
HEK293
  EC50: > 27 µM
HepG2
  EC50: > 27 µM
[2]
  EC50: > 33 µM

## O=C(CNc1ccc(-c2nc3ccccc3s2)cc1)c1cc([N+](=O)[O-])ccc1Cl
Raji
  EC50: > 27 µM
BJ
  EC50: > 27 µM
HEK293
  EC50: > 27 µM
HepG2
  EC50: > 27 µM
[2]
  EC50: > 16 µM

## O=C(Nc1cccc(-c2nc3ccccc3[nH]2)c1)c1cc([N+](=O)[O-])ccc1Cl
[1]
  solubility kinetic at 18 h: 1.4 µM (≈ 0.55 µg/mL)
Raji
  EC50: 20.7 µM
BJ
  EC50: > 27 µM
HEK293
  EC50: > 27 µM
HepG2
  EC50: > 27 µM
[2]
  EC50: 26 µM
[3]
  Papp: 352 ×10⁻⁶ cm/s

## O=C(Nc1ccc(-c2ccccc2)cc1)c1cc([N+](=O)[O-])ccc1Cl
[1]
  solubility kinetic at 18 h: 0.12 µM (≈ 0.0423 µg/mL)
Raji
  EC50: > 27 µM
BJ
  EC50: > 27 µM
HEK293
  EC50: > 27 µM
HepG2
  EC50: > 27 µM
[2]
  EC50: 1.9 µM
[3]
  Papp: 26 ×10⁻⁶ cm/s

## O=C(Nc1cccc(-c2ccccc2)c1)c1cc([N+](=O)[O-])ccc1Cl
[1]
  solubility kinetic at 18 h: 0.41 µM (≈ 0.145 µg/mL)
Raji
  EC50: > 27 µM
BJ
  EC50: > 27 µM
HEK293
  EC50: 22 µM
HepG2
  EC50: > 27 µM
[2]
  EC50: 1.2 µM
[3]
  permeability: BLD

## Cc1ccc(-c2nc3ccccc3o2)cc1NC(=O)c1cc([N+](=O)[O-])ccc1Cl
[1]
  solubility kinetic at 18 h: 0.31 µM (≈ 0.126 µg/mL)
Raji
  EC50: > 14 µM
BJ
  EC50: > 14 µM
HEK293
  EC50: > 14 µM
HepG2
  EC50: > 14 µM
[2]
  EC50: 0.02 µM
[3]
  permeability: BLD

## COc1ccc(-c2nc3ccccc3o2)cc1NC(=O)c1cc([N+](=O)[O-])ccc1Cl
[1]
  solubility kinetic at 18 h: 0.09 µM (≈ 0.0381 µg/mL)
Raji
  EC50: > 25 µM
BJ
  EC50: > 25 µM
HEK293
  EC50: > 25 µM
HepG2
  EC50: > 25 µM
[2]
  EC50: 0.12 µM
[3]
  Papp: 274 ×10⁻⁶ cm/s

## Cc1cc(NC(=O)c2cc([N+](=O)[O-])ccc2Cl)cc(-c2nc3ccccc3o2)c1O
[1]
  solubility kinetic at 18 h: 0.09 µM (≈ 0.0381 µg/mL)
Raji
  EC50: > 25 µM
BJ
  EC50: > 25 µM
HEK293
  EC50: > 25 µM
HepG2
  EC50: > 25 µM
[2]
  EC50: 0.22 µM
[3]
  Papp: 105 ×10⁻⁶ cm/s

## O=C(Nc1ccc(Cl)cc1)c1cc([N+](=O)[O-])ccc1Cl
Raji
  EC50: > 27 µM
BJ
  EC50: > 27 µM
HEK293
  EC50: > 27 µM
HepG2
  EC50: > 27 µM
